Results reported in ChEMBL document CHEMBL3244048, “Synthesis and biological activity of potential antimetabolites of L-fucose” (1979).
The source made the active and inactive calls. The rule behind the calls is not given here.

Experiments:
P388 [1] = assay: Cytotoxicity against mouse P388 cells assessed as growth inhibition at 1x10'-3 M after 72 hrs by Coulter counting analysis relative to control; assay type: functional; details: P388, 72 h, read-out: GI
How it was run: (§1)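 P388 leukemia cells seeded at 1.1 × 10^4 cells/mL in Fischer's medium with 10% horse serum. Compound dissolved in 0.9% NaCl, with or without 3% Me2SO, at ten times final concentration, filter-sterilized, and added at one-tenth volume. Incubation at 37 °C under 5% CO2; cell numbers counted in triplicate by electronic particle counter after 72 h.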

P388 [2] = assay: Cytotoxicity against mouse P388 cells assessed as growth inhibition at 5x10'-4 M after 72 hrs by Coulter counting analysis relative to control; assay type: functional; details: P388, 72 h, read-out: GI; how it was run: as §1
P388 [3] = assay: Cytotoxicity against mouse P388 cells assessed as growth inhibition at 1x10'-4 M after 72 hrs by Coulter counting analysis relative to control; assay type: functional; details: P388, 72 h, read-out: GI; how it was run: as §1
P388 [4] = assay: Displacement of L-[3H]-fucose from glycoprotein in mouse P388 cells at 10^-4 to 10^-3 M incubated for 2 hrs prior to radioligand addition measured after 30 mins by scintillation spectrometric analysis; assay type: cell-based
How it was run: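 P388 cells grown to midlog phase (4 × 10^5 cells/mL) in Fischer's medium plus 10% horse serum, then resuspended in fresh medium at 5 × 10^6 cells/mL. Preincubated 2 h at 37 °C with shaking with compound at 10^-4 or 10^-3 M. L-[3H]fucose and [14C]glucosamine (nonspecific control) then added for 30 min. Stopped with cold 10% TCA; pellets washed, lipid-extracted, hydrolyzed in 0.5 N NaOH at 85 °C; scintillation counting.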

P388 [5] = assay: Cytotoxicity against mouse P388 cells assessed as growth inhibition at 1x10'-5 M after 72 hrs by Coulter counting analysis relative to control; assay type: functional; details: P388, 72 h, read-out: GI; how it was run: as §1
P388 [6] = assay: Cytotoxicity against mouse P388 cells assessed as growth inhibition at 2.5x10'-4 M after 72 hrs by Coulter counting analysis relative to control; assay type: functional; details: P388, 72 h, read-out: GI; how it was run: as §1

| Compound | inhibition of growth at 1000 µM (P388 [1]) [%] | inhibition of growth at 500 µM (P388 [2]) [%] | inhibition of growth at 100 µM (P388 [3]) [%] | inhibition (P388 [4]) | inhibition of growth at 10 µM (P388 [5]) [%] | inhibition of growth at 250 µM (P388 [6]) [%] |
| --- | --- | --- | --- | --- | --- | --- |
| CS(=O)(=O)OC[C@@H]1OC(O)[C@@H](O)[C@H](O)[C@@H]1O (stereo not given in full) | 96 | 86 | 56 | inactive |  |  |
| OC1O[C@@H](CF)[C@@H](O)[C@@H](O)[C@@H]1O (stereo not given in full) | 8 |  | 10 | inactive | 3 |  |
| OC1O[C@@H](CCl)[C@@H](O)[C@@H](O)[C@@H]1O (stereo not given in full) | 15 |  | 10 | inactive | 10 |  |
| OC1O[C@@H](CBr)[C@@H](O)[C@@H](O)[C@@H]1O (stereo not given in full) | 97 | 87 | 33 | inactive |  |  |
| OC1O[C@@H](COCc2ccccc2)[C@@H](O)[C@@H](O)[C@@H]1O (stereo not given in full) | 26 | 21 | 17 | inactive |  |  |
| COC[C@@H]1OC(O)[C@@H](O)[C@H](O)[C@@H]1O (stereo not given in full) | 73 |  | 16 | inactive | 12 |  |
| OC1O[C@@H](C(F)F)[C@@H](O)[C@@H](O)[C@@H]1O (stereo not given in full) | 0 | 0 | 0 | inactive |  |  |
| O=C(NC[C@@H]1OC(O)[C@@H](O)[C@H](O)[C@@H]1O)C(F)(F)F (stereo not given in full) | 36 |  | 14 | inactive | 7 |  |
| OC1O[C@@H](CI)[C@@H](O)[C@@H](O)[C@@H]1O (stereo not given in full) | 91 | 71 | 44 | inactive |  |  |
| Cc1ccc(S(=O)(=O)OC[C@@H]2OC(O)[C@@H](O)[C@H](O)[C@@H]2O)cc1 (stereo not given in full) | 96 | 94 | 25 | inactive | 14 |  |
| CC(=O)O[C@@H]1O[C@@H](C(F)F)[C@@H](OC(C)=O)[C@@H](OC(C)=O)[C@@H]1OC(C)=O |  |  |  |  |  | 89 |
| CC(=O)NC[C@@H]1OC(O)[C@@H](O)[C@H](O)[C@@H]1O (stereo not given in full) | 16 |  | 9 | inactive | 15 |  |
| CCOC[C@@H]1OC(O)[C@@H](O)[C@H](O)[C@@H]1O (stereo not given in full) | 23 | 31 | 25 | inactive |  |  |
| O=S(=O)(OC[C@@H]1OC(O)[C@@H](O)[C@H](O)[C@@H]1O)c1ccccc1 (stereo not given in full) | 97 | 95 | 52 | inactive |  |  |
| [N-]=[N+]=NC[C@@H]1OC(O)[C@@H](O)[C@H](O)[C@@H]1O (stereo not given in full) | 20 |  | 12 | inactive | 7 |  |
| CC[C@@H]1OC(O)[C@@H](O)[C@H](O)[C@@H]1O (stereo not given in full) | 2 |  |  | inactive |  |  |
